Screening results as filed in PubChem.
An excerpt weighted towards active compounds, which were near 1% of everything screened.
procasp3 activ: activators of human procaspase-3 D3A mutant, primary screen, biochemical, absorbance, PC-3 D3A mutant, single concentration; 330,000 compounds, 0.11% hits; recombinant procaspase-3 D3A, Ac-DEVD-pNA absorbance 405 nm; Caspase-3 (Homo sapiens), P42574; activation, % at 8.5 µM;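 active means activation above the mean of all tested compounds plus 3 SD, cut at about 21% in these data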
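assay system = Procaspase-3 D3A mutant | signal = absorbance at 405 nm, 0 and 120 min | times = 1 h preincubation plus 2 h reaction at 25 °C | repeats = single replicate | read-out = % activation between DMSO and enzyme-spiked controls | medium = Zinc-free HEPES saline buffer with Triton X-100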
Fam108B counter: mouse Fam108B serine hydrolase inhibitors, primary screen, counter-screen for RBBP9 inhibitor project, biochemical, fluorescence polarization | recombinant Fam108B, FP-Rh probe fluorescence polarization | inhibition, % at 9.51 µM | 300,000 compounds, 0.33% hits | AID 1947, 2009;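 active means inhibition above the screen mean inhibition plus 3 SD, computed separately per campaign, cut at about 18% in these data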;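 further: inhibitors lower polarization as less probe binds the enzyme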
LYPLA2 counter: LYPLA2 inhibitors, primary screen, counter-screen for PME1 inhibitor project, biochemical, fluorescence polarization, FP-Rh probe ABPP; inhibition, % at 5.9 µM; Acyl-protein thioesterase 2 (Homo sapiens), O95372; recombinant LYPLA2; 320,000 compounds, 0.38% hits;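 active means inhibition above the screen-wide mean plus 3 SD, limit set per campaign, cut at about 26% in these data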
Target sequence (O95372 whole entry, looked up): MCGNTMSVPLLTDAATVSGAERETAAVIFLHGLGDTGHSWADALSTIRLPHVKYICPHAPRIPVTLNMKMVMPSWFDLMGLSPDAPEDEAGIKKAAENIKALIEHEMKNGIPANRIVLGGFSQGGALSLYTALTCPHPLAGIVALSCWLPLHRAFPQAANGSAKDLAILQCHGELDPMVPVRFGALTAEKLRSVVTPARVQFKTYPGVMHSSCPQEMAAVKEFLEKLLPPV
proCasp7 act: procaspase-7 activators, primary screen, counter-screen for procaspase-3 activator project, biochemical, absorbance, HTS, human | 330,000 compounds, 0.093% hits | activation, % at 8.5 µM | AID 463210, 2010 | recombinant procaspase-7, Ac-DEVD-pNA absorbance 405 nm; D23A/D198A/D206A triple mutant, cannot self-cleave; scale: DMSO 0, 5 µM enzyme 100;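 active means percent activation above the screen-wide mean plus 3 SD, cut at about 25% in these data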
Target sequence (P55210 whole entry D23A/D198A/D206A): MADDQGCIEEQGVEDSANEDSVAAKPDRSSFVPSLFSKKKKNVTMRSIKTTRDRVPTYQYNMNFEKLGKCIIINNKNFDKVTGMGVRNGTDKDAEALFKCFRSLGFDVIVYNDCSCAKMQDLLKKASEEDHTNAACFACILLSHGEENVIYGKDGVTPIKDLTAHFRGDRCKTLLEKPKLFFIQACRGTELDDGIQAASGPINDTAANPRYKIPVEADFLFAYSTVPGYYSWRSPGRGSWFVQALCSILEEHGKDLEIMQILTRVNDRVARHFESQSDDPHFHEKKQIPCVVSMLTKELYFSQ
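Assay system – Uncleavable procaspase-7 mutant enzyme · Quantity – 2 µM procaspase-7 mutant as dispensed · Times – 1 h preincubation, 2 h reaction · Dosing – single nominal 8.5 µM compound dose, 0.8% DMSO final · Buffer or medium – Zinc-free 50 mM HEPES buffer, pH 7.4, with NaCl and Triton X-100 · Detection – Epi-absorbance of released pNA at 405 nm, two timepoints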
PME-1 inh: PME-1 inhibitors via competitive probe labeling, primary screen, biochemical, fluorescence polarization, FP-Rh probe, HTS; recombinant PME-1; inhibition, % at 5.9 µM; 320,000 compounds, 0.53% hits; Protein phosphatase methylesterase 1 (Homo sapiens), Q9Y570;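 active means inhibition above the campaign mean of all compounds plus 3 SD, cut at about 26% in these data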;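 further: competitive labeling of PME-1 active site by serine hydrolase directed probe; inhibitors block probe labeling so polarization falls and inhibition rises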
LYPLA1 counter: LYPLA1 inhibitors, primary screen, counter-screen for PME1 inhibitor project, biochemical, fluorescence polarization, FP-Rh probe ABPP; Acyl-protein thioesterase 1 (Homo sapiens), O75608; inhibition, % at 5.9 µM; recombinant LYPLA1; 320,000 compounds, 0.16% hits;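 active means inhibition above the mean of all tested compounds plus 3 SD, set per campaign, cut at about 14% in these data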;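 further: inhibitors block serine hydrolase probe labeling of LYPLA1 so polarization falls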
LYPLA2 conf: LYPLA2 inhibitors, retest, confirmation, counter-screen for PME1 inhibitor project, biochemical, fluorescence polarization, FP-Rh probe ABPP; shares compounds with LYPLA2 counter; recombinant LYPLA2; inhibition, % at 5.9 µM; 1,100 compounds, 72% hits;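 active means mean inhibition across replicates above the hit cutoff set in the primary screen, cut at about 26% in these data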;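 further: blocked labeling of the enzyme by serine hydrolase FP-Rh probe lowers polarization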
LYPLA2 gel ABPP: LYPLA2 inhibitors in proteome, late-stage follow-up, gel-based competitive ABPP, fluorescence, assay provider | shares compounds with LYPLA2 counter | rhLYPLA2 in mouse brain proteome, gel ABPP FP-Rh | inhibition, % at 20 µM | 150 compounds, 30% hits | AID 652029, 2013;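 active means inhibition of LYPLA2 enzyme probe labeling above about 50%, limit read from the data; inactive means inhibition below that limit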;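 further: loss of FP-Rh probe labeling of the LYPLA2 gel band measured as band density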
Each line names hits and unclear results; the compound was inactive in the other large screens (follow-up assays come after a bar, where shown).

CC(OC(=O)c1ccc([N+](=O)[O-])s1)C(=O)NC1CCCCC1C (stereo not given)	none (no result: Fam108B counter)
Cc1cc(C(=O)N2CCN(Cc3ccc4c(c3)OCO4)CC2)on1	none
COc1ccc(C(=O)O/N=C(\C)c2nccs2)cc1	LYPLA2 counter 30 | LYPLA2 conf 29
CCc1ccc([C@@H]2CC=C(C(=O)O)[C@H](c3ccc(C(C)(C)C)cc3)N2S(=O)(=O)c2ccc(C)cc2)cc1	none (no result: Fam108B counter, LYPLA2 counter, PME-1 inh, LYPLA1 counter)
O=C(c1ccc(F)cc1)C1CCN(CCn2c(=S)[nH]c3ccccc3c2=O)CC1	LYPLA2 counter 26.5 | LYPLA2 conf 28.5
Cc1nn(C)c(C)c1NS(=O)(=O)c1cccc(Br)c1	none
C/C(C=NNC(=O)Cn1nnc(N)n1)=C\c1ccc(C(C)C)cc1	none (no result: procasp3 activ, Fam108B counter, LYPLA2 counter, proCasp7 act, PME-1 inh, LYPLA1 counter) | LYPLA2 gel ABPP 69
Nc1nc(CSc2n[nH]c(-c3ccccc3)n2)nc(Nc2ccccc2)n1	none
CC1CCN(CCn2c(=S)[nH]c3ccccc3c2=O)CC1	none
O=C(NNC(=S)NC(=O)c1ccccc1[N+](=O)[O-])c1ccccc1[N+](=O)[O-]	none
COc1cccc(-c2cc(C(=O)N3CCN(Cc4ccc5c(c4)OCO5)CC3)on2)c1	LYPLA2 counter 30.3 | LYPLA2 conf 28.6
CCCCCCC(=O)N1CCCC(c2nc(-c3cccc(OC)c3)no2)C1 (stereo not given)	LYPLA2 counter 27 | LYPLA2 conf inactive
CC1CCCN(C(=O)c2ccc3c(c2)OCCO3)C1 (stereo not given)	none (no result: Fam108B counter)
CC(=O)c1ccc(N2CCC(c3cc(-c4ccc(Cl)cc4)n[nH]3)CC2)c([N+](=O)[O-])c1	none
CC(=O)NCCc1ccc(C(=O)Cn2cnc3ccccc3c2=O)cc1	LYPLA2 counter 29 | LYPLA2 conf 39
CCn1cc(CN2CCC(n3nccc3NC(=O)c3cccc(F)c3)CC2)cn1	none
Cc1ccc(F)cc1CNC(=O)c1cc(COc2ccc3ncccc3c2)on1	LYPLA2 counter 46 | LYPLA2 conf 54 | LYPLA2 gel ABPP inactive
Cc1ccc(C(=O)N2CCCC(N3CCN(c4cccc(C(F)(F)F)c4)CC3)C2)s1 (stereo not given)	LYPLA2 counter 42.2 | LYPLA2 conf 38.9
CCCNC(=O)c1ccc(N2CCC3(CC2)CC(c2ccccc2)=NO3)c(N)c1	none
CCOC(=O)[C@H]1[C@H]2COc3ccc(Cl)cc3[C@H]2N2C(=O)CNC(=O)[C@@]12C	none (no result: Fam108B counter, LYPLA2 counter, PME-1 inh, LYPLA1 counter)
CCCCCOc1ccc(/C=C/c2c([N+](=O)[O-])c(=O)n(C)c(=O)n2C)cc1	LYPLA2 counter 68.8 | LYPLA2 conf 52.6 | LYPLA2 gel ABPP inactive
O=C(COc1ccc(Cl)cc1)N1CCN(Cc2ccc3c(c2)OCO3)CC1	LYPLA2 counter 33.6 | LYPLA2 conf 29.2
Cc1nc2ccc(NC(=O)N3CCCCC3)cc2nc1C	none
CC1CCN(c2c(NCc3ccc(C(=O)N4CCN(C5CCCCC5)CC4)cc3)c(=O)c2=O)CC1	none
CCNC(=O)COC(=O)c1cc(-c2ccc(OC)cc2)nc2ccccc12	none
O=C(CN1CCN(C/C=C/c2ccccc2)CC1)NCc1ccc(Cl)cc1	LYPLA2 counter 41.7 | LYPLA2 conf 33.9
O=C(COc1ccc(Br)cc1)NNC(=S)NC(=O)c1ccccc1[N+](=O)[O-]	LYPLA2 counter 33 | LYPLA2 conf 31
CSCC[C@H](NC(=O)[C@H]1N2C(=O)c3ccccc3C2SC1(C)C)C(=O)NCc1ccncc1 (stereo not given in full)	none
CC(=O)Nc1cccc(C(=O)OC(C)C(=O)N2CCc3ccccc32)c1 (stereo not given)	LYPLA2 counter 28 | LYPLA2 conf 28
O=C(c1ccc(CNS(=O)(=O)c2ccccc2)cc1)N1CCN(Cc2ccccc2)CC1	LYPLA2 counter 33 | LYPLA2 conf 32
CCOc1ccc(S(=O)(=O)NCC(=O)NC2CCCCC2)cc1	none (no result: Fam108B counter)
O=C(NCCCN1CCN(c2cccc(Cl)c2)CC1)c1ccc(N2CCCC2=O)cc1	none
Cn1c2c(c(=O)n(C)c1=O)C(C(F)(F)F)(C(F)(F)F)N=C(c1ccc(Cl)cc1)N2	LYPLA2 counter 56 | LYPLA2 conf inactive
Cc1sc2ncnc(OCC(=O)c3ccc(S(=O)(=O)N4CCCC4)cc3)c2c1C	LYPLA2 counter 27.6 | LYPLA2 conf inactive
COc1ccc(/C=C2/SC(=S)N(CCC(=O)O)C2=O)cc1	none
Cc1ccnc(N2CCCC(C(=O)Nc3cccc(C)c3C)C2)n1 (stereo not given)	none
CCOC(=O)C1=C(C)NC2=C(C1c1ccc([N+](=O)[O-])cc1)S(=O)(=O)c1ccccc12 (stereo not given)	LYPLA2 counter 41 | LYPLA2 conf 38
Cc1cccc(C(=O)NC(=S)Nc2cccc3nc(C)ccc23)c1	none
CCc1cc(C(=O)O)c(NC(=O)/C=C/c2ccc(OC)cc2)s1	none
NC(=O)CC(NC(=O)c1ccc(Br)cc1)c1ccc(N2CCN(c3ccccn3)CC2)c([N+](=O)[O-])c1 (stereo not given)	LYPLA2 counter 50 | LYPLA2 conf 57 | LYPLA2 gel ABPP inactive
O=[N+]([O-])c1ccc(N/N=C/c2c[nH]c3ccccc23)cc1	none
COc1ccc(N2CCN(C(=O)c3ccc(CNc4c(N5CCOCC5)c(=O)c4=O)cc3)CC2)cc1	LYPLA2 counter 52 | LYPLA2 conf 58 | LYPLA2 gel ABPP inactive
Nc1ccccc1C(=O)NCCCN1CCN(c2cccc(Cl)c2)CC1	LYPLA2 counter 30 | LYPLA2 conf 40
